Measurements published in ChEMBL document CHEMBL1149756, “Synthesis and antiprotozoal activities of simplified analogs of naphthylisoquinoline alkaloids” (Eur J Med Chem, 2008).
Converted amounts (≈) assume the structure as drawn. The source made the active and inactive calls. The rule behind the calls is not given here.

How the values were obtained:
[1] = tested on: Leishmania donovani; test: Antileishmanial activity against Leishmania donovani infected in mouse peritoneal macrophages after 96 hrs; type: functional, organism-based
Outline: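 L. donovani amastigotes from axenic culture grown at pH 5.4, 1.2 × 10⁵ per well added to macrophages; free amastigotes removed after 4 h and medium replaced. Compound dilutions added next day, 96 h incubation. Slides methanol-fixed 10 min, stained with 10% Giemsa; infected and non-infected macrophages counted, infection rates versus controls. Means of at least two independent assays in duplicate.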

[2] = tested on: L6; test: Cytotoxicity against rat L6 cells after 4 days; type: cell-based; details: L6, 96 h
Outline: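 Non-infected L6 cells seeded at 2000 cells/well in RPMI 1640, 10% FBS, 2 mM L-glutamine, exposed to serial drug dilutions 4 d at 37 °C, 5% CO₂. […] after 2–4 h. IC50 from sigmoidal inhibition curve; means of at least two independent assays in duplicate.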

[3] = Therapeutic index, ratio of IC50 for rat L6 cells to IC50 for Trypanosoma cruzi
[4] = tested on: Leishmania donovani; test: Antileishmanial activity against Leishmania donovani amastigotes infected in mouse peritoneal macrophages after 96 hrs
[5] = tested on: Trypanosoma cruzi; test: Antitrypanosomal activity against Trypanosoma cruzi Tulahuen C2C4 trypomastigotes infected in rat L6 cells after 4 days
[6] = Therapeutic index, ratio of IC50 for rat L6 cells to IC50 for Leishmania donovani; type: cell-based; details: read-out: Ratio IC50
[7] = tested on: Leishmania donovani; test: Antileishmanial activity against Leishmania donovani axenic amastigotes
[8] = Therapeutic index, ratio of IC50 for rat L6 cells to IC50 for Trypanosoma cruzi C2C4; type: cell-based; details: read-out: Ratio IC50

SMILES	IC50 [1]	IC50 [2]	selectivity ratio [3]	IC50 [4]	IC50 [5]	selectivity ratio [6]	Activity [7]	selectivity ratio [8]
COc1ccc(-c2c(OC)cc(OC)c3c2CC(C)(C)N=C3C)cc1	> 5 µg/mL	43.4 µg/mL (≈ 128 µM)	12.1	> 30 µg/mL	3.6 µg/mL (≈ 10.6 µM)	–	–	–
COc1cc(O)cc2c1CN(Cc1ccccc1)C(C)(C)C2	0.521 µg/mL (≈ 1.75 µM)	79.6 µg/mL (≈ 268 µM)	–	30 µg/mL (≈ 101 µM)	22.7 µg/mL (≈ 76.3 µM)	153	–	–
COc1cc2c(c(OC)c1)CN(Cc1ccccc1)C(C)(C)C2	1.4 µg/mL (≈ 4.48 µM)	> 90 µg/mL	–	> 10 µg/mL	20.1 µg/mL (≈ 64.5 µM)	> 64.5	–	–
COc1cc(OS(=O)(=O)C(F)(F)F)cc2c1CN(Cc1ccccc1)C(C)(C)C2	4.67 µg/mL (≈ 10.9 µM)	> 90 µg/mL	–	–	44.8 µg/mL (≈ 104 µM)	> 19.2	inactive	–
O=C(Cn1ccnc1[N+](=O)[O-])NCc1ccccc1 [BENZNIDAZOLE]	–	–	> 360	–	0.25 µg/mL (≈ 0.961 µM)	–	–	–
CCN(CC)CCCC(C)Nc1ccnc2cc(Cl)ccc12 (centres undefined) [CHLOROQUINE]	0.23 µg/mL (≈ 0.719 µM)	–	–	–	–	1090	–	–
COc1cc(OC)c(-c2ccc(O)cc2)c2c1CNC(C)(C)C2	> 5 µg/mL	28.2 µg/mL (≈ 90 µM)	–	12.8 µg/mL (≈ 40.7 µM)	45.2 µg/mL (≈ 144 µM)	–	–	–
COc1cc2c(c(OC)c1)C=NC(C)(C)C2	> 5 µg/mL	> 90 µg/mL	–	18.3 µg/mL (≈ 83.5 µM)	59.1 µg/mL (≈ 270 µM)	–	–	–
COc1ccc(I)c2c1CN(Cc1ccccc1)C(C)(C)C2	3.87 µg/mL (≈ 9.49 µM)	30 µg/mL (≈ 73.7 µM)	5.77	–	5.2 µg/mL (≈ 12.8 µM)	7.8	inactive	–
COc1cc(OC)c2c(c1Br)CC(C)(C)N(Cc1ccccc1)C2	0.424 µg/mL (≈ 1.09 µM)	84.8 µg/mL (≈ 217 µM)	14.6	4.2 µg/mL (≈ 10.8 µM)	5.8 µg/mL (≈ 14.9 µM)	200	–	20.2
COc1cc2c(c(OC)c1)C(C)=NC(C)(C)C2	4.06 µg/mL (≈ 17.4 µM)	> 90 µg/mL	–	18.2 µg/mL (≈ 78 µM)	44.8 µg/mL (≈ 192 µM)	> 22.2	–	–
COc1cc(OC)c(-c2ccc(O)c3ccccc23)c2c1CNC(C)(C)C2	0.349 µg/mL (≈ 0.96 µM)	8.4 µg/mL (≈ 23.1 µM)	1.53	5.2 µg/mL (≈ 14.3 µM)	5.5 µg/mL (≈ 15.1 µM)	24.1	–	1.62
COc1cc([C@@H]2c3cc4c(cc3[C@H](O)[C@H]3COC(=O)[C@H]23)OCO4)cc(OC)c1OC [PODOFILOX]	–	0.006 µg/mL (≈ 0.0145 µM)	–	–	–	–	–	–
COc1ccc(-c2ccc(O)cc2CO)c2c1CNC(C)(C)C2	3.55 µg/mL (≈ 11.3 µM)	> 90 µg/mL	–	> 30 µg/mL	> 30 µg/mL	–	–	–
COc1ccc(I)c2c1CNC(C)(C)C2	0.341 µg/mL (≈ 1.08 µM)	83.9 µg/mL (≈ 265 µM)	–	–	10 µg/mL (≈ 31.5 µM)	–	inactive	–
COc1cc(OC)c2c(c1I)CC(C)(C)NC2	0.463 µg/mL (≈ 1.33 µM)	33.2 µg/mL (≈ 95.6 µM)	–	> 10 µg/mL	37.7 µg/mL (≈ 109 µM)	–	–	–
COc1cccc2c1CNC(C)(C)C2	> 5 µg/mL	> 90 µg/mL	–	–	33 µg/mL (≈ 173 µM)	–	inactive	–
COc1cc(OC)c2c(c1Br)CC(C)(C)NC2	0.628 µg/mL (≈ 2.09 µM)	> 90 µg/mL	–	> 10 µg/mL	40.7 µg/mL (≈ 136 µM)	–	–	–
COc1cc2c(c(OC)c1)CNC(C)(C)C2	3.46 µg/mL (≈ 15.6 µM)	> 90 µg/mL	–	> 30 µg/mL	> 90 µg/mL	–	–	–
COc1cc(OC)c2c(c1Br)CC(C)(C)N=C2C	0.377 µg/mL (≈ 1.21 µM)	57.5 µg/mL (≈ 184 µM)	–	18.9 µg/mL (≈ 60.5 µM)	19.8 µg/mL (≈ 63.4 µM)	152	–	–
COc1cc(OC)c2c(c1I)CC(C)(C)N(Cc1ccccc1)C2	1.02 µg/mL (≈ 2.34 µM)	66 µg/mL (≈ 151 µM)	17.8	2.4 µg/mL (≈ 5.49 µM)	3.7 µg/mL (≈ 8.46 µM)	64.5	–	27.5
